In the library only some 4.9% were active in any assay of this set; here they are far more common.
FLuc inhib CS – firefly luciferase enzyme inhibitors, primary screen, artefact control for luciferase-based inhibitor screens, biochemical, luminescence, ATPLite. Luciferin 4-monooxygenase (Photinus pyralis), P08659. 10 min. inhibition, % at 10 µM. 200,000 compounds, 1.5% hits;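 active means inhibition above about 50% when tested at 10 µM, limit read from the data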
Target sequence (P08659 whole entry, looked up): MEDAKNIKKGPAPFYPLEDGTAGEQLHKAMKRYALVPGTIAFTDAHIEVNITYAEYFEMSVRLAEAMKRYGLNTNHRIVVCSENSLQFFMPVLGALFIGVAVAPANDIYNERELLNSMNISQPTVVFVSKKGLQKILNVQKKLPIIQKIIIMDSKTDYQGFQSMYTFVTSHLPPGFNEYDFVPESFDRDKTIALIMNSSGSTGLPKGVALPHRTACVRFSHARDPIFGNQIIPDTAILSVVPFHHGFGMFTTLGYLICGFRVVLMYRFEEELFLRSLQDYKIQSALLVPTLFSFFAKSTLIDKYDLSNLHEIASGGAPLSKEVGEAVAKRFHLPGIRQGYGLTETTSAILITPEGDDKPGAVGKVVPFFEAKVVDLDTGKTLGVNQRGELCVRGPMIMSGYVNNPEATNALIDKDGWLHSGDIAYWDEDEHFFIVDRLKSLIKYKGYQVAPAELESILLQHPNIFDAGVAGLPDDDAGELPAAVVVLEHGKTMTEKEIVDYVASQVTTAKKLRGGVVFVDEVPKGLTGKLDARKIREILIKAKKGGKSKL
STAT3 activator – IL-6 driven STAT3 reporter potentiators, primary screen, U3A cells, luciferase, luminescence, MLSCN library. IL-6 STAT3-luciferase reporter; 100% = signal with IL-6 EC80 alone. activation (% of control), % at 5.6 µM. 190,000 compounds, 0.91% hits;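 active means activation above the screen-wide mean of compound activation plus 3 SD, cut at about 130% in these data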
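Detection: reporter luminescence signal / Assay system: STAT1-lacking human U3A cells, STAT3 luciferase reporter / Incubation: compound pre-incubation 1 h before IL-6, then 6 h stimulation at 37 °C / Control set: IL-6-only high control / Read-out: % activation relative to IL-6 control / Probe or stimulus: Interleukin-6, 33 ng/mL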
STAT1 act – STAT1 signaling activators, primary screen, cell-based, HTS, luciferase reporter; NIH 3T3 STAT1-luciferase reporter, IFN-gamma, luminescence; 100% = IFN-gamma alone, no compound; activation (% of control), % at 5.5 µM; 200,000 compounds, 2.6% hits; AID 932, 2007;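 active means activation above the screen-wide mean activation plus 3 SD, cut at about 130% in these data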
STAT3 blocker – IL-6 driven STAT3 reporter inhibitors, primary screen, U3A cells, luciferase, luminescence, MLSCN library | 190,000 compounds, 0.89% hits | inhibition, % at 5.5 µM | IL-6 STAT3-luciferase reporter; host cell line lacks STAT1 | AID 862, 2007;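 active means inhibition above the mean inhibition across all screened compounds plus 3 SD, cut at about 44% in these data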
STAT1 blocker – STAT1 signaling inhibitors, primary screen, cell-based, HTS, luciferase reporter | NIH 3T3 STAT1-luciferase reporter, IFN-gamma, luminescence | inhibition, % at 5.5 µM | 200,000 compounds, 0.35% hits | AID 920, 2007;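 active means inhibition above a set limit, the mean inhibition across all tested compounds plus 3 SD, cut at about 34% in these data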
FLuc act counter – FLuc activators, initial screening, artefact control for FLuc-dependent activation tests, biochemical, ATPlite luminescence | ATPlite luciferase biochemical, 10 min; 0 = ATP-free wells, 1 = DMSO control | 200,000 tested, under 10 active | AID 1027, 2008 | activation factor at 10 µM;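 active means luciferase activation factor, scaled between plate controls, of at least 2 with compound at 10 µM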
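Material: Luciferase/luciferin reagent mix; Doses: test compounds dosed from 2 mM stocks in 100% DMSO; Schedule: 10 min incubation after luciferase reagent addition, room temperature; Measured by: luminescence from luciferase reaction; Read-out: luminescence gain marking luciferase activators.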
Each line names hits and unclear results; the compound was inactive in the other large screens.

Cc1cc(C)c(C(=O)COC(=O)CCNS(=O)(=O)c2c(Cl)cccc2Cl)cc1C	none
CCOC(=O)c1[nH]c(C)c(C(=O)NCCC2=CCCCC2)c1C	none
COc1ccccc1C(=O)/C=C/c1ccc(N2CCCCC2)c([N+](=O)[O-])c1	none
Cc1ccccc1OCC(=O)N/N=C/c1ccc2c(c1)OCCO2	none
CCOC(=O)c1cccc(NC(=O)Nc2ccc(OCC)cc2)c1	STAT3 blocker 53, STAT1 blocker 65
COC(=O)Cc1ccc(NC(=S)N2CCN(C)CC2)cc1	FLuc inhib CS 56
Cc1ccc2nc(SCC(=O)N3CCCC3)[nH]c2c1	STAT1 act 144
O=C(N/N=C/c1ccc(Cl)cc1)C1CC12CCC2 (stereo not drawn)	none
Cc1c(C(=O)OCC(=O)Nc2c(C)n(C)n(-c3ccccc3)c2=O)oc2ccccc12	none
N/C(=N\OC(=O)Cc1cccs1)c1cccc([N+](=O)[O-])c1	none
COc1cccc(C(=O)Nc2ccc(N(C)C)cc2)c1OC	STAT1 act 142
CCCc1cc(C(=O)Nc2ccc(F)cc2F)no1	STAT1 act 130
CCO[C@H]1OC(C(N)=O)=C[C@@H](C)[C@@H]1CCCO	none (no result: STAT3 activator, STAT3 blocker)
O=C(NC(=S)Nc1ccccn1)c1ccco1	STAT1 act 132
CC(C)(C)C(=O)NC(=S)Nc1ccccn1	none
COc1ccc(-n2ncc3c(N4CCCCC4)ncnc32)cc1	FLuc inhib CS 94, STAT3 blocker 107, STAT1 blocker 72
Fc1ccc(Nc2ccnc(Nc3ccc(F)cc3)n2)cc1	STAT1 act 137.3
Cc1nn(C)cc1/C=C/C(=O)c1ccccc1	FLuc inhib CS 54.4
CCOC(=O)Nc1nnc(-c2cccc(OC)c2)s1	none
Cc1cc(C2=NNC(=NC3CC3)SC2)c(C)n1Cc1ccco1	FLuc inhib CS 95.8, STAT3 blocker 84.6, STAT1 blocker 52.1
CC(=O)NNc1nc2ccccc2s1	none
CC(C)(C)NC(=O)NC(=O)COc1ccccc1C#N	STAT1 act 140
COc1ccc(Cc2[nH]n3c(=O)c(Cl)c(C)nc3c2-c2ccccc2)cc1	none
Cn1c(=NC(=O)C2CCCCC2)sc2cc([N+](=O)[O-])ccc21	none
COc1ccc(OCC(=O)Nc2cccc(-c3nc4ccccc4o3)c2)cc1	STAT1 act 148
CCOCC(=O)Nc1nc2ccccc2s1	none
Cc1ccccc1/C=C\c1nc2ccccc2c(=O)[nH]1	FLuc inhib CS 56
C=CCn1c(=O)n(C(=O)OCC)c2cc(Br)ccc21	none
O=C(Nc1ccc(Cl)cc1F)c1ccccc1Br	STAT1 act 148.0
Cc1cc(/C=C2\SC(N)=NC2=O)c(C)n1-c1ccccc1	FLuc inhib CS 83
CCOC(=O)C1=C(Cc2ccc(OC)cc2)C(=O)c2ccccc2C1=O	none
CN(C)c1ccc(NC(=O)c2cccc(C(=O)Nc3ccc(N(C)C)cc3)n2)cc1	FLuc inhib CS 56
Cc1ccc(C2=NN(C(=S)Nc3ccccc3)C(c3ccco3)C2)cc1 (stereo not drawn)	STAT1 act 134.3
COc1ccc(/C=C/C(=O)c2ccc3c(c2)OCO3)c(OC)c1	FLuc inhib CS 78, STAT1 act 129
O=C(NC1CCCCCCC1)NC1CCCCC1	STAT1 act 132.5
c1ccc(Oc2ccc3ccccc3n2)cc1	STAT1 act 136
COC(=O)C(C)Sc1nc2c([nH]c3ccccc32)c(=O)n1C (stereo not drawn)	STAT3 activator 133
COc1cccc(-c2cc(C(=O)Nc3ccc([N+](=O)[O-])cn3)c3ccccc3n2)c1	none
COCCn1c(C)cc(C2=NNC(=NC3CC3)SC2)c1C	FLuc inhib CS 95.8, STAT3 blocker 103.3, STAT1 blocker 96.6
CCOC(=O)N1CCN(C(=O)COc2cccc3c2CCN(Cc2ccccc2F)C3=O)CC1	none
COc1ccc(-c2nnc(-c3cccs3)o2)cc1OC	STAT1 act 150
O=C(NCC1OCCc2ccccc21)c1ccc(NC(=O)c2ccccc2Cl)cc1 (stereo not drawn)	none
O=C(Nc1ccccc1)OCCOc1ccccc1	STAT1 act 132.5
